Screening data (PubChem BioAssay)
Shown are actives, neighbours in structure and some others; about 1.8% of the full set was active somewhere.
hiPSC survival – enhancers of single-cell hiPSC survival, primary screen, ATPlite luminescence | survival enhancement, % at 20 µM | 100% = ROCK inhibitor wells, 0% = DMSO | 360,000 compounds, 0.044% hits; in the data active = survival enhancement above about 18%;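 also: cells exposed to compounds for 16 hours before the ATP read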
Lipid droplet – inhibitors of hepatocyte lipid droplet formation, primary screen, imaging, high-throughput imaging, BODIPY stain; AML12 mouse hepatocytes, oleate lipid droplets; inhibition, % at 6.5 µM; 240,000 compounds, 0.4% hits;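 active = lipid droplet intensity inhibited by at least 50%, with more than 500 cells counted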
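material = mouse AML12 hepatocyte cell line, fixed after treatment | also added = 100 µM oleic acid challenge | doses = compound at 6.5 µM only | schedule = overnight exposure | technique = Image-based BODIPY and DAPI two-channel analysis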
697 NFkB inh – inhibitors of PMA/ionomycin-induced NF-kB reporter, 697 cells, primary screen, B-cell NF-kB inhibitor project, cell-based, luminescence, uHTS; AID 435022, 2010; 330,000 compounds, 0.33% hits; inhibition, % at 4 µM; 697 B-cell NF-kB luciferase reporter, 16 h; in the data active = inhibition above about 35%
Gli-Sufu block – Gli-Sufu pathway antagonists, primary screen, luciferase luminescence, Sufu-KO-LIGHT cells, uHTS. AID 588413, 2011. Sufu-KO-LIGHT fibroblasts, Gli luciferase reporter luminescence. inhibition, % at 5 µM. 340,000 compounds, 0.74% hits;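 active = inhibition above about 55%, limit read from the data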;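 also: 0% = DMSO-treated cells and 100% = wells with medium but no cells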
Jurkat NFkB inh – inhibitors of induced NF-kB luciferase reporter, primary screen, TCR NF-kB activation inhibitor project, cell-based, luminescence, uHTS; Jurkat, PMA/ionomycin-induced NF-kB luciferase reporter; inhibition, % at 4 µM; 330,000 compounds, 0.53% hits; AID 435003, 2010; in the data active = inhibition above about 50%
TAG inh – inhibitors of triacylglycerol accumulation, primary screen, cell-based, uHTS, fluorescence, H9c2 | H9c2 cells, Nile Red lipid (TAG) fluorescence; cells loaded with 200 µM oleic acid | inhibition, % at 12.5 µM | 230,000 compounds, 0.66% hits;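 active = pattern-corrected inhibition of lipid staining of at least 50% with the nuclear-stain viability signal not falling by more than 50%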;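 also: 0% = DMSO wells and 100% = triacsin C control wells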
* marks the source's active call; other numbers are inactive results; . = no result given.

SMILES	hiPSC survival	Lipid droplet	697 NFkB inh	Gli-Sufu block	Jurkat NFkB inh	TAG inh
COc1cccc(/C=N/NC(=O)c2c(C)nc3ccc(Br)cn23)c1O	-1.3	-51.6	-6.7	87.8*	49.0	.
Cc1cc(C)c(C(O)c2ncc(-c3cccc4ccccc34)[nH]2)c(C)c1 (stereo unspecified)	-1.7	.	.	.	.	6.9
Cc1[nH]c2ccccc2c1/C=N/Nc1nc2ccccc2[nH]1	-0.5	-30.5	-31.5	-15.5	-44.5	64.3*
COc1ccc(N2C(=O)CC(Sc3nccc(C)n3)C2=O)c(OC)c1 (stereo unspecified)	27.5*	.	.	.	.	10.1
Nc1c(Cl)ncnc1N/N=C/c1ccc2ccccc2n1	-2.8	-88.7	.	65.5*	.	78.9
Nn1c(-c2ccccc2)cc(-c2ccccc2)cc1=O	-2.0	.	8.9	-11.3	-1.6	10.8
CSc1ncnc2c1ncn2CCCNC1CCN(Cc2ccccc2)CC1	-1.5	.	.	.	.	12.5
C(=N\Nc1nc2ccccc2[nH]1)/c1cccc2cccnc12	-0.7	1.5	-88.5	67.3*	-51.1	66.7*
CC1=NN(c2ccccc2)C(=O)/C1=C/C=C/c1ccc(N(C)C)cc1	-0.7	46.9	.	-5.5	.	66.5*
COC(=O)[C@@]1(Cc2ccc(F)cc2)[C@H]2c3cc(C(=O)N(C)C)n(Cc4ccsc4Br)c3C[C@H]2CN1C(=O)c1ccccc1	-0.2	.	.	.	.	.
COc1ccccc1C(C[N+](=O)[O-])c1c(N)n(C)c(=O)n(C)c1=O (stereo unspecified)	-0.8	-2.2	-10.0	.	2.5	52.5*
O=C(C[n+]1cc(-c2ccc(Cl)cc2)n2c1CCC2)Nc1nc(-c2ccc(F)cc2)cs1	-0.4	1.5	-7.6	6.6	18.8	11.2
CCN(CC(=O)Nc1c(F)cccc1F)C(=O)c1cccc(S(=O)(=O)N2CCCCCC2)c1	-0.5	.	-1.6	1.4	-14.8	6.4
Cn1cc(S(=O)(=O)N2CCCC2)cc1C(=O)Nc1cccc(C(F)(F)F)c1	0.7	-2.5	-1.6	-6.4	-15.7	.
Nc1c(Cl)ncnc1N/N=C/c1ccccn1	.	-162.9	.	77.0*	.	.
CCN(CC)S(=O)(=O)c1ccc(OC)c(NC(=O)c2cc([N+](=O)[O-])ccc2N2CCOCC2)c1	-1.7	.	.	.	.	-17.0
CN1CCCc2cc3c(C(F)(F)F)cc(=O)oc3nc21	-0.4	.	9.4	95.7*	3.6	-8.2
O=C(N/N=C/c1cccc2cccnc12)c1ccccc1O	0.0	-9.5	-94.1	47.6	49.5	65.1*
CCOC(=O)N1CCN(C(=O)Cn2ncc3ccccc32)CC1	-0.2	-3.2	6.2	0.6	6.7	17.8
Cc1ccc(C)c(S(=O)(=O)NNC(=O)c2sc(NS(=O)(=O)c3ccccc3)nc2C)c1	-0.5	8.5	-24.7	16.7	-3.9	.
CCC[C@@H](CNC)NC[C@H](Cc1ccccc1)NCCCCc1ccccc1	-3.2	-4.6	-21.9	17.6	10.8	130.6*
CC(NCC(=O)Nc1ccccc1C(=O)NC1CC1)c1ccco1 (stereo unspecified)	0.3	.	20.0	-3.5	-5.6	11.1
CCc1c(C(=O)Nc2ccc(OC)cc2)[nH]c(C)c1C(C)=O	21.7*	.	15.1	-12.6	-10.0	-52.1
C/C(=C\CNc1ncnc2nc[nH]c12)CO	-1.3	.	22.7	-9.0	17.9	.
CCn1ccc(=N)cc1	-0.6	22.7	7.0	3.1	10.1	-10.9
SMILES	hiPSC survival	Lipid droplet	697 NFkB inh	Gli-Sufu block	Jurkat NFkB inh	TAG inh
O=C(Nc1ccc(S(=O)(=O)N2CCOCC2)cc1)c1ccc(Cl)c([N+](=O)[O-])c1	-0.2	.	.	-23.0	.	-3.6
CC(C)(C)c1ccc(S(=O)(=O)NCC(=O)Nc2ccc(-c3nc4ccccc4s3)cc2)cc1	-1.7	0.8	-156.8	-17.7	-30.8	17.3
COc1ccc(C2=NOC(Cn3nc(-c4ccccc4)cc3C(=O)NCc3cccs3)C2)cc1 (stereo unspecified)	0.9	.	-2.0	12.3	-17.5	14.6
COc1ccccc1NC(=O)Nc1ccncc1	-1.9	5.9	1.6	-11.1	-6.1	1.8
C[C@@]12C(=O)Nc3cc(Cl)ccc3C(=O)N1[C@H]1c3cc(Br)ccc3OC[C@@H]1[C@@H]2c1ccccc1	1.0	.	7.0	-21.3	24.2	53.3*
COc1ccc(N=C2S/C(=C\c3ccc(OCC(=O)O)cc3)C(=O)N2CCc2c[nH]c3ccccc23)cc1	-0.6	0.8	8.9	-3.7	-0.8	13.0
COc1ccccc1CNC(=O)/C=C/c1ccc(Br)o1	1.2	1.8	21.5	-3.7	-5.4	51.3*
CN1CCc2nc(NC(=O)COc3ccc4ccccc4c3)sc2C1	-2.2	-35.5	-0.7	11.2	9.7	19.2
Cc1cc(C(=O)Nc2ccc(Cl)cc2)c(C)n1-c1ccccc1	-0.9	1.2	-81.2	69.5*	37.1	-2.6
O=C(NCCc1c[nH]c2ccccc12)C(=O)Nc1cc2c3c(c1)CC(=O)N3CCC2	0.0	.	16.4	-5.0	3.6	10.3
COc1ccc(Cn2c(SCc3cc(C)ccc3C)nc3cc(OC)c(OC)cc3c2=N)cc1	-3.7	.	-17.1	18.2	43.9	112.4*
Cc1ccnc(NC(=O)CNC(=O)c2sc3ccccc3c2Cl)c1	0.2	.	-71.5	-24.1	-113.6	19.6
CCC(Oc1ccccc1)C(=O)O/N=C(\N)c1ccc(OC)c(OC)c1 (stereo unspecified)	0.0	-4.6	-1.7	-3.6	2.5	-1.5
O=c1c(Cl)c(Cl)cnn1Cc1nnc(-c2ccc(Cl)cc2)o1	13.1	-3.2	.	13.5	.	60.9*
CCCNC(=O)COC(=O)c1ccccc1C(=O)c1ccc(Cl)c([N+](=O)[O-])c1	19.8*	-20.0	-0.9	-4.3	0.9	18.6
Cc1ccc(-n2c(-c3ccc(Br)cc3)c[n+]3c2CCc2ccc4cccnc4c2-3)cc1	-2.7	.	.	87.1*	.	.
CNc1nc2cc([N+](=O)[O-])c([N+](=O)[O-])cc2nc1NC	0.6	-23.7	.	84.2*	.	.
Fc1ccccc1NC(=S)N(CCCN1CCOCC1)Cc1cccnc1	-0.5	7.1	5.7	1.3	15.4	3.3
COc1ccc(NC(=O)[C@H](C)NC(=O)C2CCN(S(=O)(=O)c3ccc(OC)cc3)CC2)cc1	1.0	3.7	-4.2	4.4	25.9	.
CC(C)CCCCCCCCCCCCC(=O)NCC(=O)NC1C(C)OC(Nc2ncnc3nc[nH]c23)C(O)C1O (stereo unspecified)	-2.3	.	.	69.6*	.	71.6*
CN(c1ccccc1C(=O)Nc1ccccc1-c1ccccc1)S(C)(=O)=O	0.6	-0.6	-3.6	-0.5	-9.9	1.9
c1ccc(/N=C2\N=C(Nc3ccccn3)c3ccccc32)nc1	-0.2	.	11.8	1.0	22.3	50.7*
COc1cc(OC)c2cc(C(=O)N/N=C/c3cccc(OC)c3O)[nH]c2c1	1.0	-30.2	-20.2	13.5	-6.6	54.8*
